Arbovirus inh = antivirals against arbovirus infection, primary screen, cell-based, full library, 10K replicate subset | arbovirus infection cell-based antiviral screen | inhibition, % at 10 µM | 0.37% of 200,000 active | AID 1251, 2008; in the data active = inhibition above about 30%
L major viab = Leishmania major promastigote growth inhibition, primary screen | Leishmania major promastigotes, resazurin fluorescence viability | 9% of 200,000 active | inhibition, % at 10 µM;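 note: promastigotes grown with compound for 44 hours at 28 °C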
Rad51 HR inh = human RAD51 strand exchange inhibitors, primary screen, biochemical, fluorescence; hRad51 DNA strand exchange, fluorescence dequenching; inhibition, % at 10 µM; 0.085% of 200,000 active; AID 1385, 2008;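 active = inhibition above 40% at the single screening dose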;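 note: 0% = DMSO control wells and 100% = blanks with heterologous ssDNA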
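Material: hRad51 filaments on single-stranded DNA; Reagent: Donor/quencher-labelled 47-bp dsDNA substrate; Compound: 10 µM final, single point; Schedule: 37 °C 15-min filament assembly, 30-min compound preincubation, 15-min exchange; Technique: FRET fluorescence, excitation 485 nm, emission 520 nm; Benchmarks: control wells and blank wells on each plate.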
Wee1 degr inh = Wee1 degradation inhibitors, primary screen, cell-based, HeLa, Wee1K328M-luciferase, luminescence; reporter increase, % at 5 µM; 1.2% of 220,000 active; Wee1-like protein kinase (Homo sapiens), P30291; HeLa Luc-Wee1K328M stability; 100% = proteasome inhibitor MG132 effect;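 active = activation above the mean of all tested compounds plus 3 SD, set per screening run, cut at about 8.8% in these data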;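 note: cells exposed to compound for 20 h before luminescence read; 0% = DMSO alone and 100% = MG132 at 30 µM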
PKD1 kinase inh = inhibitors of human PKD1 kinase, biochemical, fluorescence polarization; Serine/threonine-protein kinase D1 (Homo sapiens), Q15139; PKD1 kinase fluorescence polarization assay; inhibition, % (test concentration not listed); 0.056% of 200,000 active
CHOP inhibitor = inhibitors of CHOP promoter induction, primary screen, cell-based, unfolded protein response, luciferase reporter; CHO-K1 CHOP-promoter luciferase, tunicamycin-induced, 15-18 h; inhibition, % at 10 µM; 3.8% of 220,000 active; AID 2732, 2010;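 active = compounds that reduced the stress-induced luciferase reporter signal by more than about 70% of percent inhibition, limit read from the data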;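 note: 0% = tunicamycin plus vehicle and 100% = wells without tunicamycin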
* = called active by the depositor; x = no result shown. Sampled rows, rich in hits. Any-hit rate of the full collection: about 12%. Cut-off read from the data, not from the text of the source, unless noted: active = inhibition above about 50%; inactive = the rest.

SMILES	Arbovirus inh	L major viab	Rad51 HR inh	Wee1 degr inh	PKD1 kinase inh	CHOP inhibitor
Cc1ccc(S(=O)(=O)C2(C(=O)N3CCN(c4cc(C)ccc4C)CC3)CC2)cc1	-6.8	72.5*	2.3	0.3	-7.1	69.7
O=C1c2ccccc2NC(c2cn[nH]c2-c2ccccc2)N1O (stereo unspecified)	-27.1	-8.5	1.5	-1.8	12.0	21.6
CCN1CCN(CC(=O)Nc2cc3c(cc2C(C)=O)OCO3)CC1	12.6	5.1	-2.9	0.6	0.4	3.9
CCSc1nnc(NC(=O)c2cc(-c3ccc(C)c(C)c3O)n[nH]2)s1	4.0	-3.9	5.7	0.3	-9.2	87.6*
COC(=O)Cc1ccc(NC(=S)NCCO)cc1	x	x	x	-2.1	x	10.1
COc1cccc(/C=N\NC(=O)C2C(=O)NCC2c2ccccc2)c1O (stereo unspecified)	-12.1	95.6*	14.3	-0.1	-1.2	50.1
COc1ccc(C(=O)Cn2c(NCCO)nc3ccccc32)cc1	-1.6	0.7	x	1.4	-0.7	-11.6
O=C(NCCC1=CCCCC1)C(=O)NCC1OCCCN1S(=O)(=O)c1ccccc1 (stereo unspecified)	8.0	95.7*	6.5	0.9	-6.5	24.3
CC1CCCCC1NC(=O)C1CCC(CNc2c(N3CCCCC3)c(=O)c2=O)CC1 (stereo unspecified)	x	x	-2.6	0.2	x	-6.4
CC1CN(CCCOc2ccc([N+](=O)[O-])cc2)CC(C)O1 (stereo unspecified)	-3.3	90.5*	16.2	7.4	0.1	-2.3
O=C(Nc1ccc2c(c1)OCO2)NC1CCN(Cc2ccccc2)CC1	-9.4	77.9*	-7.0	-0.4	-8.2	11.4
O=C(O)CC1(CC(=O)Nc2ccc(F)c(Cl)c2)CCCCC1	x	x	2.6	1.4	x	18.9
Cc1onc(-c2c(Cl)cccc2Cl)c1C(N)=O	2.5	-4.3	7.7	-0.9	1.9	41.8
c1ccc(-c2ccccc2OCCCCN2CCCCCC2)cc1	-7.7	99.1*	7.1	-3.3	-4.2	0.9
CCCCCC1CC(CC(=O)Nc2ccc([N+](=O)[O-])cc2)OC1=O (stereo unspecified)	x	x	6.6	0.5	x	90.8*
Cc1ccc(C)c(NC(=S)c2ccc3ccccc3n2)c1	7.2	-1.8	x	3.4	10.5	-38.3
COc1cc(-c2nc(-c3ccc4c(c3)-c3ccccc3S4(=O)=O)c(-c3ccccc3)[nH]2)cc(OC)c1O	-9.5	91.4*	-7.4	1.2	11.0	91.6*
COc1ccc(Nc2nc(N3CCCC3)nc(N3CCCC3)n2)c(OC)c1	5.2	48.9	-1.5	-1.1	-7.8	65.0
Cc1cc(C(=O)CSc2nc(N)cc(N)n2)c(C)n1-c1cccc(F)c1	2.6	76.9*	-2.4	0.7	12.1	40.7
CCC(C(=O)OCCOCCN(CC)CC)c1ccccc1 (stereo unspecified)	x	x	x	0.5	x	1.0
COc1ccccc1NC(=S)NCC1CCCO1 (stereo unspecified)	-1.1	-1.6	26.2	-0.6	4.7	17.7
O=c1/c(=C/c2ccccn2)sc2n1CN(c1ccccc1)CN=2	-3.9	-2.1	-8.4	-1.6	6.6	8.7
Cc1ccc(S(=O)(=O)C2(C(=O)N3CCCCCC3)CC2)cc1	-0.6	-2.9	-4.6	1.9	-3.3	-11.5
CCN1/C(=C/c2ccc3cc(C)ccc3[n+]2CC)Sc2cc(C)c(C)cc21	-34.7	100.3*	-219.8	-3.7	-21.3	59.5
Cc1ccc2nc(Cl)c(CN(C(=O)c3cnccn3)C3CCCCC3)cc2c1	3.5	53.1*	11.8	-1.1	-12.2	20.8
COC(CNC(=O)c1ccc(N2CCC3(CC2)OCCO3)c([N+](=O)[O-])c1)OC	6.1	60.0*	0.3	-0.4	-9.3	10.6
CC1CCN(c2ncnc3c2cnn3-c2ccccc2)CC1	1.8	3.9	-1.6	10.6*	-9.5	69.2
Cc1nc2ccc(Cl)cc2c(-c2ccccc2Cl)c1CC(=O)O	10.3	24.3	-7.9	-1.4	1.3	8.4
c1cnc2c(OCc3cn4cccnc4n3)cccc2c1	6.1	-3.0	3.0	1.8	-3.9	8.8

Assay outcomes (PubChem BioAssay)
